According to ChEMBL document CHEMBL1134481, “Development of a pharmacophore model for histamine H3 receptor antagonists, using the newly developed molecular modeling program SLATE” (J Med Chem, 2001):

Columns and labels:
Format in all cases: tissue-based
Histamine H3 receptor [1] = target: T1, Histamine H3 receptor (Rattus norvegicus, UniProt Q9QYN8); assay: (§1) Ability to displace [3H]Nalpha-methylhistamine from histamine H3 receptors in homogenates of rat cerebral cortex
Summary of the method: (§2)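 Binding used 30 µg protein and 1 nM [³H]-Nα-methylhistamine with 0.1–10 000 nM compound, in 50 mM Na⁺ phosphate pH 7.4, for 40 min at 25 °C. Samples were filtered on PEI-treated GF/C and counted by scintillation. Ki = IC50/(1+[ligand]/Kd).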

Histamine H3 receptor [2] = target: Histamine H3 receptor (Cavia porcellus, UniProt Q9JI35); assay: Displacement of [3H]Nalpha-methylhistamine from histamine H3 receptors in homogenates of rat cerebral cortex; conditions: read-out: pA2 (converted)
Histamine H3 receptor [3] = target: T1, Histamine H3 receptor; assay: as §1; remark: listed apart in the source
Summary of the method: as §2, with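 “Rat cortex membranes were made by homogenizing in Tris/HCl (50 mM, 5 mM MgCl₂, 145 mM NaCl, pH 7.4) and spinning at 800g, then twice at 40000g. Binding” for “Binding”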

T1 sequence (Q9QYN8 whole entry): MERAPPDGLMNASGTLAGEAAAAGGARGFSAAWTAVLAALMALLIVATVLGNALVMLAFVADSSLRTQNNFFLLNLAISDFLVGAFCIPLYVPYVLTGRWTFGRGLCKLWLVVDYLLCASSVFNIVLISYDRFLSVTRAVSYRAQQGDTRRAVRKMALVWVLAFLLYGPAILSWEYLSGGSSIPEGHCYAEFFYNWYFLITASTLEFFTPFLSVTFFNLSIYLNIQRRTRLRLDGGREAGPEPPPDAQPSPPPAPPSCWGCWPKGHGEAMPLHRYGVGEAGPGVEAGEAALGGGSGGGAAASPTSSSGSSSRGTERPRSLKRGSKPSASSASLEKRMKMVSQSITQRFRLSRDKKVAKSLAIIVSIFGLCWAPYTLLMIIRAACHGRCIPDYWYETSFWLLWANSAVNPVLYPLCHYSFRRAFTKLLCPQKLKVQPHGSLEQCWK
Histamine H3 receptor (Cavia porcellus, UniProt Q9JI35), sequence (Q9JI35 whole entry): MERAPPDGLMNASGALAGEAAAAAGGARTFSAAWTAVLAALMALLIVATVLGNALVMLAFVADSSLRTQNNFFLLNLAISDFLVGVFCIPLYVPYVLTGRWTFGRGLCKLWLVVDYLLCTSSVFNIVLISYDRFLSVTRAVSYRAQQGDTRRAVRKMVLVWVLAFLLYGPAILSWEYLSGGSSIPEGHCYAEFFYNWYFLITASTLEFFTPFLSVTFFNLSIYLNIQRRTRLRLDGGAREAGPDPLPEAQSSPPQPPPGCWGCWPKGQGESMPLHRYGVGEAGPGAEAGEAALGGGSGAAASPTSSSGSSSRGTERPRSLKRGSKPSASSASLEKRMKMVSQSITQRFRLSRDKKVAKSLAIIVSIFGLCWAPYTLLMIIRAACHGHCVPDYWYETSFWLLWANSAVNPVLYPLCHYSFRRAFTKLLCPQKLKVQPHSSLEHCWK

Molecule CCCS/C(=N/C)NCc1ccc(Cl)cc1 has a Ki (Histamine H3 receptor [1]) of over 100000 nM.

Molecule Ic1ccc(COCCCc2c[nH]cn2)cc1 [IODOPROXYFAN] has a Kb (Histamine H3 receptor [2]) of 5.01 nM.

Molecule NC(=NCc1ccc(Cl)cc1)SCCCc1cnc[nH]1 [CLOBENPROPIT] has a Kb (Histamine H3 receptor [2]) of 0.158 nM.

Molecule Clc1ccc(CN=C(NC2CCCCC2)SCCCc2cnc[nH]2)cc1 has a Ki (Histamine H3 receptor [1]) of 0.501 nM.

CC/N=C(\NCc1ccc(Cl)cc1)SCCCc1c[nH]cn1 gave a Ki (Histamine H3 receptor [1]) of 7.94 nM.

Molecule Clc1ccc(Cc2noc(CCCc3cnc[nH]3)n2)cc1 has a Kb (Histamine H3 receptor [2]) of 7.94 nM.

Molecule NC(/C=C/C1CC1c1c[nH]cn1)CC1CCCCC1 (stereo unspecified) has a Ki (Histamine H3 receptor [3]) of 0.4 nM.

N=C(Cc1ccc(Cc2cnc[nH]2)cc1)NCc1ccc(Cl)cc1 was tested, and the Ki (Histamine H3 receptor [3]) was 7 nM.

Clc1ccc(CNCCCCCc2c[nH]cn2)cc1 showed a Kb (Histamine H3 receptor [2]) of 1.26 nM.

With c1nc(CCC2CCNCC2)c[nH]1 the Kb (Histamine H3 receptor [2]) was 3.98 nM.

c1nc(CCCS/C(=N/C2CCCCC2)NC2CCCCC2)c[nH]1 gave a Ki (Histamine H3 receptor [1]) of 12.6 nM.

CC(C)(C)CC#CC1CC1c1cnc[nH]1 (stereo unspecified) gave a Ki (Histamine H3 receptor [3]) of 0.18 nM.

C/N=C(/NCc1ccc(Cl)cc1)SCCCc1c[nH]cn1 gave a Ki (Histamine H3 receptor [1]) of 3.16 nM.

S=C(NC1CCCCC1)N1CCC(c2cnc[nH]2)CC1 [THIOPERAMIDE] gave a Kb (Histamine H3 receptor [2]) of 1.26 nM.

For O=C(NCCCc1c[nH]cn1)NC1CCCCC1, the Kb (Histamine H3 receptor [2]) was 50.1 nM.

Molecule O=C(Cc1ccc(Cl)cc1)OCCCc1c[nH]cn1 has a Ki (Histamine H3 receptor [3]) of 14 nM.
